We go through 8 molecules from ChEMBL document CHEMBL4265962, “Pyrrolidine nucleoside bisphosphonates as antituberculosis agents targeting hypoxanthine-guanine phosphoribosyltransferase” (Eur J Med Chem, 2018).

Converted amounts (≈) assume the structure as drawn.

Data set [1] concerns the target T1, Hypoxanthine-guanine phosphoribosyltransferase (Mycobacterium tuberculosis (strain ATCC 25618 / H37Rv), UniProt P9WHQ9).
T1 sequence (P9WHQ9 whole entry): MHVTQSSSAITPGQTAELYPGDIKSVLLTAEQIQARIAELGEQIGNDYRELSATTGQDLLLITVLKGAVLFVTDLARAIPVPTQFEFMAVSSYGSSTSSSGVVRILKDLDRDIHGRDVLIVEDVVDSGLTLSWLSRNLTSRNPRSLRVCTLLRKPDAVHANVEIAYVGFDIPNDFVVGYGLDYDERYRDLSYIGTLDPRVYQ
As to the kind of experiment: Inhibition of Mycobacterium tuberculosis recombinant N-terminal 6His-tagged HGPRT expressed in Escherichia coli BL21 (DE3) using fixed concentration of guanine and variable concentrations of PRib-PP as substrate by spectrophotometric analysis. The method in brief: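 Recombinant MtHGPRT, stored in 0.1 M Tris-HCl, 12 mM MgCl2, pH 7.4 with 200 μM PRib-PP at -80 °C. Continuous spectrophotometric assay following guanine to GMP at 257.5 nm in 0.01 M phosphate, 12 mM MgCl2, pH 7.4.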

Data set [2] deals with T2, Hypoxanthine-guanine phosphoribosyltransferase (Homo sapiens, UniProt P00492).
T2 sequence (P00492 whole entry): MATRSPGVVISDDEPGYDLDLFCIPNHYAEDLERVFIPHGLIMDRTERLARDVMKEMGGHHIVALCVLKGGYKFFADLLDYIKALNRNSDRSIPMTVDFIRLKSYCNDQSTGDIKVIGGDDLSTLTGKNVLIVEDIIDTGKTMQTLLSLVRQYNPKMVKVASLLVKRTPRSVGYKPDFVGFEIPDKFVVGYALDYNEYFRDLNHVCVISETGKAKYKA
As to the kind of experiment: Inhibition of human HGPRT using fixed concentration of guanine and variable concentrations of PRib-PP as substrate by spectrophotometric analysis.

A short description of data set [3]: Ratio of Ki for Mycobacterium tuberculosis recombinant N-terminal 6His-tagged HGPRT expressed in Escherichia coli BL21 (DE3) to Ki for human HGPRT.
The nature of data set [4]: Cytotoxicity against human A549 cells after 4 days by Coulter counting analysis. It is filed as cell-based. The method in brief:
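A549 cells seeded at 7500/well; serially diluted compounds added the next day. After 4 days at 37 °C, cells were trypsinized and counted. CC50 is the concentration that gives 50% inhibition of proliferation relative to no-compound control. It was obtained by extrapolation assuming a semi-log dose-response.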

For data set [5], the system named is Mycobacterium tuberculosis. Kind of data set: Ratio of MIC90 for Mycobacterium tuberculosis H37Rv under hypoxic condition to MIC90 for replicating stage of Mycobacterium tuberculosis H37Rv. It is filed as functional. The method in brief: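 Inhibitors were serially diluted, incubated 5 days at 37 °C, then read by fluorescence (ex 530/em 590) for MIC90. The hypoxic arm used a 0.1% O₂ chamber, was read 48 h after resazurin addition, and ran isoniazid controls in parallel.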

The subject of data set [6] is Mycobacterium tuberculosis. Kind of data set: Antitubercular activity against replicating stage of Mycobacterium tuberculosis H37Rv after 5 days by resazurin dye-based assay. It is filed as functional. Particulars: 120 h. A general note: Alamar Blue is a resazurin reagent that responds to reducing activity.
For data set [7], the target named is T2, Hypoxanthine-guanine phosphoribosyltransferase. As to the kind of experiment: Inhibition of recombinant human HGPRT using fixed concentration of guanine and variable concentrations of PRib-PP as substrate by Hanes plot analysis.
For data set [8], the system named is Mycobacterium tuberculosis. Kind of data set: Antitubercular activity against Mycobacterium tuberculosis H37Rv infected in human THP-1 cells after 4 days by fluorescence based assay. It is filed as functional. Particulars: 96 h. The method in brief: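 THP-1 cells differentiated with 50 ng/ml PMA for 72 h (5×10^5 cells/mL), infected with mCherry-expressing H37Rv at MOI 1:1 for 2 h, washed twice to remove extracellular bacilli.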

Data set [9] relates to Mycobacterium tuberculosis. Kind of data set: Antitubercular activity against Mycobacterium tuberculosis H37Rv after 5 days under hypoxic condition by resazurin dye-based assay. The conditions noted are these: 120 h. In kind it is functional.
Data set [10] deals with T1, Hypoxanthine-guanine phosphoribosyltransferase. Kind of data set: Inhibition of Mycobacterium tuberculosis recombinant N-terminal 6His-tagged HGPRT expressed in Escherichia coli BL21 (DE3) using fixed concentration of guanine and variable concentrations of PRib-PP as substrate in presence of pyrophosphate by spectrophotometric analysis. In short, it runs like this:
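Continuous assay of recombinant MtHGPRT at 257.5 nm (guanine to GMP) in 0.01 M phosphate, 12 mM MgCl2, pH 7.4, with 400 μM pyrophosphate added.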

As for `Nc1nc2c(ncn2[C@@H]2CN(C(=O)CCP(=O)(O)O)C[C@@H]2OCCP(=O)(O)O)c(=O)[nH]1`, the Ki in data set [1] is 40 nM; in data set [2], 30 nM. In addition, the Ratio Ki in data set [3] is 1.3.
In the case of `Nc1nc2c(ncn2[C@@H]2CN(C(=O)CCP(=O)(O)O)C[C@H]2OC[C@@H](O)P(=O)(O)O)c(=O)[nH]1`, the inhibitory constant (Ki) is 60 nM in data set [1] and 3 nM in [7]. Besides, it took 132000 nM to reach half-maximal cytotoxicity in data set [4] (CC50 at 96 h). For the same molecule, the Ratio in data set [5] was 2. Also, the MIC90 in data set [6] worked out at 14 µM (≈ 6.95 µg/mL); in data set [8], 85 µM (≈ 42.2 µg/mL); in [9], 29 µM (≈ 14.4 µg/mL). For the same molecule, in data set [3], the Ratio Ki is 20.
Turning to `Nc1nc2c(ncn2[C@@H]2CNC[C@@H]2OCP(=O)(O)O)c(=O)[nH]1`, the values for the inhibition constant Ki in data set [1], in [10] and in data set [2] were 8000 nM, 740 nM and 29000 nM, respectively. The Ratio Ki in [3] turned out to be 0.3.
Regarding `O=C(CCP(=O)(O)O)N1C[C@@H](n2cnc3c(O)ncnc32)[C@H](OC[C@@H](O)P(=O)(O)O)C1`, in data set [1], the inhibitory constant (Ki) was 60 nM.
On to `O=C(CCP(=O)(O)O)N1C[C@H](OCCP(=O)(O)O)[C@H](n2cnc3c(O)ncnc32)C1`, for which the inhibition constant Ki in data set [1] amounted to 420 nM; in data set [2], 600 nM. The Ratio Ki in data set [3] was determined as 0.7.
For the molecule `Nc1nc2c(ncn2[C@@H]2CN(C(=O)CCP(=O)(O)O)C[C@H]2OC[C@H](O)P(=O)(O)O)c(=O)[nH]1`, the figures for the Ki in [1] and in data set [7] were 130 nM and 8 nM, respectively. The Ratio Ki in data set [3] came out at 16.
Turning to `O=P(O)(O)CO[C@H]1CNC[C@H]1n1cnc2c(O)ncnc21`, the inhibitory constant (Ki) in data set [1] was 88000 nM; in data set [10], 3000 nM; in [2] it was 327000 nM. Besides, the Ratio Ki in data set [3] was found to be 0.3.
As to `O=C(CCP(=O)(O)O)N1C[C@@H](n2cnc3c(O)ncnc32)[C@H](OC[C@H](O)P(=O)(O)O)C1`, in [1], the Ki was determined as 200 nM.

One may read the Ki as a measure of affinity in units of concentration, obtained from inhibition or displacement. Usually CC50 stands for the concentration that lowers cell viability or growth by half. Higher therefore signals better tolerance by the cells. Broadly, the MIC90 is an inhibitory concentration at the 90% level, which refers to growth in some studies and to a panel of isolates in others. Read a low MIC90 as higher susceptibility.
